Reference: ChEMBL document CHEMBL1212828, “Synthesis and biological evaluation of novel pyrazole compounds” (Bioorg Med Chem, 2010)
Active and inactive are the calls of the source. The rule behind the calls is not given here.

Experiments:
[1] = tested on: Rattus norvegicus; assay: Toxicity in Wistar albino rat assessed as ulcerogenic activity at 300 mg/kg, po qd for 3 days; assay type: organism-based; design: dose 300 mg/kg, route oral; details: in vivo, 72 h
Outline: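 Rats in groups of five, fasted 12 h with water ad libitum; oral dosing in two equal portions at 0 and 12 h for three days, 300 mg/kg per day; control given 1% gum acacia. Killed 6 h after last dose; stomach opened along greater curvature, saline-washed, inspected under 3× lens for hyperemia, hemorrhage, erosion or ulcer.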

[2] = tested on: THP-1; assay: Antiinflammatory activity in human THP1 cells assessed as reduction in LPS and IFN-gamma-induced MCP1 level at 500 uM after 24 hrs; assay type: functional, cell-based
Outline: (§1)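 THP-1 cells in DMEM-F12 with 5% FBS, 24-well plates, pretreated 15 min with compound or DMSO vehicle, then stimulated with LPS 0.5 µg/mL plus IFN-γ 150 U/mL for 24 h. Death read as supernatant LDH (iodonitrotetrazolium formazan, 490 nm, fraction of Triton X-100 lysate); survival by MTT; MCP-1 by ELISA. Concentration effects by randomized block ANOVA; 8–11 independent experiments.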

[3] = tested on: THP-1; assay: Neuroprotective activity against LPS and IFN-gamma-stimulated neurotoxin production in human THP1 cells assessed as inhibition of THP1 cell secretion-induced toxicity to human sSH-SY5Y cells after 72 hrs by LDH release assay; assay type: functional, cell-based
Outline: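 THP-1 cells pretreated 15 min with compound, then stimulated with LPS (0.5 µg/mL) plus IFN-γ (150 U/mL) for 24 h. Cell-free supernatant transferred to SH-SY5Y cells plated 24 h earlier (2 × 10^5 cells/mL). After 72 h, SH-SY5Y viability read by MTT (0.5 mg/mL, 1 h, 37 °C, OD570) or by LDH release (OD490, relative to Triton X-100 lysis). IC50 estimated.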

[4] = target: T1, Prostaglandin G/H synthase 2 (Homo sapiens) (UniProt P35354); assay: Inhibition of human COX2 at 100 uM
T1 sequence (whole entry): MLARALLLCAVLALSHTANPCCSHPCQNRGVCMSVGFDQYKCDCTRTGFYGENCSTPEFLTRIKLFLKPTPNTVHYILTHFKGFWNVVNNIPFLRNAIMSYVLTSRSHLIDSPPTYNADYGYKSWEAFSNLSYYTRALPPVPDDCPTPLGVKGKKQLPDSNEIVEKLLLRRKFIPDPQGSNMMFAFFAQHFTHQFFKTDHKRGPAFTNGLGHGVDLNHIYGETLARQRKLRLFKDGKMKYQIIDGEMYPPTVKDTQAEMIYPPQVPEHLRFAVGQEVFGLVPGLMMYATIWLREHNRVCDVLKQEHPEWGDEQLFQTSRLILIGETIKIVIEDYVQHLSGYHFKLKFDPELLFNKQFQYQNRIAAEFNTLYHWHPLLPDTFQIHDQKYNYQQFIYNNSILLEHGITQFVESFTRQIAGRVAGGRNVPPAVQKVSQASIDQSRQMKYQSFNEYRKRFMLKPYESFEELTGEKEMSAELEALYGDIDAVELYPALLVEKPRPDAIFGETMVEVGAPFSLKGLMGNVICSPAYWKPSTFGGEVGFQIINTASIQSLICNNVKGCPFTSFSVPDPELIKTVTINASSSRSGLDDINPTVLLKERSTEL
Outline: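 Screening kit with ovine COX-1 and human recombinant COX-2, run per manufacturer's protocol; percent inhibition of prostaglandin production measured for each isoform.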

[5] = tested on: SH-SY5Y; assay: Cytotoxicity against human SH-SY5Y cells assessed as reduction in cell viability at 500 uM after 72 hrs by MTT assay; assay type: functional
Outline: (§2)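 SH-SY5Y neuroblastoma cells exposed directly to compound at 5–500 µM; viability determined 72 h later by MTT (0.5 mg/mL final, 1 h at 37 °C, SDS/DMF solubilization overnight, 570 nm), relative to cells in fresh medium only.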

[6] = tested on: Rattus norvegicus; assay: Antiinflammatory activity in Wistar albino rat assessed as inhibition of formalin-induced paw edema at 20 mg/kg, po administered 1 hr prior to formalin challenge measured after 2 hrs relative to control; assay type: functional
Outline: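 Male Wistar rats, 180–200 g, groups of five; single oral dose 1 h before 2% formalin (0.1 mL) into subplantar left hind paw under light ether anaesthesia. Paw volume read by water plethysmometer at baseline and 1, 2, 3, 4 h; % inhibition = control (Vt−Vo) minus treated (Vt−Vo), over control, ×100. Means ± SEM; ANOVA with Student–Newman–Keuls.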

[7] = tested on: SH-SY5Y (Homo sapiens); assay: Neuroprotective activity against LPS and IFN-gamma-induced human THP1 cell supernatant-induced death of human SH-SY5Y cells after 72 hrs by MTT assay; details: THP-1
[8] = tested on: SH-SY5Y; assay: Neuroprotective activity against H2O2-induced oxidative stress in human SH-SY5Y cells; assay type: functional, cell-based
Outline: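 SH-SY5Y cells seeded at 2 × 10^5/mL in DMEM-F12 with 5% FBS; after 24 h medium replaced by supernatant of THP-1 cells stimulated 24 h with LPS + IFN-γ, or by medium containing 250 µM H2O2, with compound added at transfer. Cell death measured by LDH assay 72 h later; five independent experiments; randomized block ANOVA.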

[9] = tested on: SH-SY5Y; assay: Cytotoxicity against human SH-SY5Y cells assessed as reduction in cell viability at 100 uM after 72 hrs by MTT assay; assay type: functional; outline: as §2
[10] = tested on: THP-1; assay: Antiinflammatory activity in human THP1 cells assessed as reduction in LPS and IFN-gamma-induced level at 500 uM after 24 hrs
[11] = tested on: THP-1; assay: Cytotoxicity against human THP1 cells assessed as reduction in cell viability; assay type: cell-based; outline: as §1
[12] = tested on: THP-1; assay: Neuroprotective activity against LPS and IFN-gamma-stimulated neurotoxin production in human THP1 cells assessed as increase in THP1 cell secretion-induced LDH release to human SY-SH5Y cells at 10 to 100 uM after 72 hrs; assay type: functional, cell-based
Outline: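 THP-1 cells treated with 10–100 µM compound 15 min before LPS/IFN-γ stimulation for 24 h. Supernatants transferred to SH-SY5Y cells. After 72 h, LDH released into the neuronal medium measured colorimetrically and expressed as a fraction of Triton X-100-lysed wells.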

[13] = tested on: THP-1; assay: Neuroprotective activity against LPS and IFN-gamma-stimulated neurotoxin production in human THP1 cell assessed as inhibition of THP1 cell secretion-induced toxicity to human SY-SH5Y cells after 48 hrs of LPS nd IFN-gamma challenge measured after 72 hrs by LDH release assay; assay type: functional, cell-based
Outline: (§3)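 THP-1 cells given compound 15 min before LPS (0.5 µg/mL) plus IFN-γ (150 U/mL), then incubated 48 h. Cell-free supernatant moved onto SH-SY5Y cells plated 24 h earlier. Neuronal survival after 72 h by MTT assay or LDH release. 11 independent experiments; IC50 estimated.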

[14] = tested on: THP-1; assay: Neuroprotective activity against LPS and IFN-gamma-stimulated neurotoxin production in human THP1 cell assessed as inhibition of THP1 cell secretion-induced toxicity to human SY-SH5Y cells after 48 hrs of LPS nd IFN-gamma challenge measured after 72 hrs by MTT assay; assay type: functional, cell-based; outline: as §3

Structure (SMILES) | Activity [1] | Activity [2] | Activity [3] | inhibition [4] | Activity [5] | inhibition in vivo at 20 mg/kg [6] | Activity [7] | Activity [8] | Activity [9] | Activity [10] | EC50 [11] | Activity [12] | IC50 [13] | IC50 [14]
N#Cc1cnn(-c2ccccc2)c1NC(=O)C(=O)Nc1c(C#N)cnn1-c1ccccc1 | 0% | Active | Active | 14% | 86% | 41% | Active | inactive | 23% | Active | 100 µM | Active |  | 
CC(NC(=O)C(=O)Nc1c(C#N)cnn1-c1ccccc1)c1ccccc1 (stereo not drawn) | 10% |  |  | 33.8% |  | 27% |  |  |  |  | 500 µM |  | 40 µM | 14 µM
